Measured values published in ChEMBL document CHEMBL2385072, “Development of oleanane-type triterpenes as a new class of HCV entry inhibitors” (J Med Chem, 2013).
The source made the active and inactive calls. The rule behind the calls is not given here.

Assays:
Hepatitis C virus [1] = experiment: Antiviral activity against pseudo HCV infected in human 293T cells assessed as inhibition of HCV pseudo particles entry at 5 uM after 72 hrs by luciferase reporter gene assay; assay type: functional, Hepacivirus hominis; settings: HEK-293T
Hepatitis C virus [2] = experiment: Antiviral activity against pseudo HCV infected in human 293T cells assessed as inhibition of HCV pseudo particles entry at 1 uM after 72 hrs by luciferase reporter gene assay; assay type: functional, Hepacivirus hominis; settings: HEK-293T
Hepatitis C virus [3] = experiment: Ratio of echinocystic acid IC50 to compound IC50 for pseudo HCV infected in human 293T cells assessed as inhibition of HCV pseudo particles entry after 72 hrs by luciferase reporter gene assay; assay type: functional, Hepacivirus hominis
Method in brief: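 HCVpp luciferase entry assay in Huh-7 cells, 72 h at 37 °C. Six-point curves at tenfold steps, 1 nM–100 μM or 0.5 nM–50 μM. Each concentration in triplicate, mean and SD.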

HEK-293T = experiment: Cytotoxicity against human 293T cells at 50 uM after 48 hrs by Alamar Blue assay; assay type: cell-based
Method in brief: (§1)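 alamarBlue viability assay in HepG2, HeLa and 293T cells, compound up to 50 μM.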

HeLa = experiment: Cytotoxicity against human HeLa cells at 50 uM after 48 hrs by Alamar Blue assay; assay type: cell-based; method in brief: as §1
HepG2 = experiment: Cytotoxicity against human HepG2 cells at 50 uM after 48 hrs by Alamar Blue assay; assay type: cell-based; settings: hepg2, 48 h; method in brief: as §1
Hepatitis C virus [4] = experiment: Antiviral activity against pseudo HCV infected in human 293T cells assessed as inhibition of HCV pseudo particles entry after 72 hrs by luciferase reporter gene assay; assay type: functional, organism-based, Hepacivirus hominis
Method in brief: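 HCVpp (HCV E1/E2 on Env/Vpr-deficient HIV luciferase vector, made in 293T by cotransfection, harvested 72 h) added to 5×10^3 Huh-7 cells/well with compound at final 1 or 5 μM in 1% DMSO; 72 h, 37 °C; luciferase read. Inhibition = 100 − % of DMSO control after uninfected-well background subtraction; VSVpp run in parallel; duplicate, ≥3 experiments.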

[5] = tested on: Vesicular stomatitis virus; experiment: Antiviral activity against pseudo VSV infected in human 293T cells assessed as inhibition of vesicular stromatis G protein pseudo particles entry at 5 uM after 72 hrs by luciferase reporter gene assay; assay type: functional; settings: HEK-293T
[6] = tested on: Vesicular stomatitis virus; experiment: Antiviral activity against pseudo VSV infected in human 293T cells assessed as inhibition of vesicular stromatis G protein pseudo particles entry at 1 uM after 72 hrs by luciferase reporter gene assay; assay type: functional; settings: HEK-293T
Hepatitis C virus [7] = experiment: Antiviral activity against pseudo HCV infected in human 293T cells assessed as inhibition of HCV pseudo particles entry at 10 uM after 72 hrs by luciferase reporter gene assay; assay type: functional, Hepacivirus hominis; settings: HEK-293T
CD81 antigen = target: T1, CD81 antigen (Homo sapiens, UniProt P60033); experiment: Binding affinity to CD81 (unknown origin)
T1 sequence (P60033 whole entry): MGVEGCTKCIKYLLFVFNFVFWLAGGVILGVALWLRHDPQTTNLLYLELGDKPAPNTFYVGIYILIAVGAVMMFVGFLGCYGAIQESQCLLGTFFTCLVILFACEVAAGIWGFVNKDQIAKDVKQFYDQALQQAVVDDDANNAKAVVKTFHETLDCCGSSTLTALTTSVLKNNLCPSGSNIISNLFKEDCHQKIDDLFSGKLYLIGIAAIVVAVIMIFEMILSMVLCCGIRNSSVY
Method in brief: (§2)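 BIAcore: E2 immobilized on a streptavidin sensor via SA–biotin and exposed to CD81 at 40.9–654.5 nM to fit K_D. CD81 was also tested together with compound.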

[8] = Hemolytic activity against rabbit RBC after 60 mins by spectrophotometry; assay type: ADME, cell-based, Oryctolagus cuniculus, Erythrocyte
Method in brief: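 2% rabbit erythrocytes in 130 mM NaCl, 20 mM Tris-HCl pH 7.4 incubated with serially diluted compounds for 60 min at 37 °C. Hemolysis read as absorbance at 540 nm.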

Hepacivirus hominis [9] = experiment: Binding affinity to HCV envelope protein E2 protein by SPR method
Method in brief: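 E2 loaded on streptavidin-coated biosensors and exposed to compound at 3.125–100 μM to obtain binding curves and K_D. Competition was also tested as E2 binding to a biotin-labelled compound chip in the presence of free compound at varied doses.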

[10] = Inhibition of HCV envelope protein E2 protein interaction with CD81 receptor (unknown origin) by BIAcore assay; design: species or system Hepacivirus hominis; method in brief: as §2
Hepacivirus hominis [11] = experiment: Binding affinity to HCV envelope protein E2 protein by pull down assay
Method in brief: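 Biotin-labelled probe incubated with lysate of HCVpp-packaging cells and captured on streptavidin agarose. Free biotin and unlabelled compound served as parallel probes. For competition, excess free compound was added to the lysate. Bound E2 was detected.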

Hepatitis C virus [12] = experiment: Antiviral activity against pseudo HCV infected in human Huh7 cells at 10 uM after 72 hrs; assay type: functional, organism-based; settings: Hepacivirus hominis, Huh-7
Method in brief: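 Post-entry: Huh7 cells infected with HCVpp at 37 °C for 6 h, washed, then treated with 10 μM compound at 37 °C for 72 h. Normalized to 0.5% DMSO. CD81 antibody 5 nM as control.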

Hepatitis C virus [13] = experiment: Antiviral activity against pseudo HCV infected in human Huh7 cells assessed as inhibition of HCV pseudo particles entry at 10 uM incubated for 3 hrs prior to compound addition measured after 72 hrs; assay type: functional, organism-based; settings: Hepacivirus hominis, Huh-7
Method in brief: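 Post-binding/pre-entry: Huh7 cells incubated with HCVpp at 4 °C for 3 h, washed, then treated with 10 μM compound at 37 °C for 72 h. Normalized to 0.5% DMSO. CD81 antibody 5 nM as control.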

Hepatitis C virus [14] = experiment: Antiviral activity against pseudo HCV infected in human Huh7 cells assessed as inhibition of HCV pseudo particles entry at 10 uM incubated for 3 hrs prior to virus addition measured after 72 hrs; assay type: functional, organism-based; settings: Hepacivirus hominis, Huh-7
Method in brief: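 Pretreatment: Huh7 cells exposed to 10 μM compound for 3 h at 37 °C, washed, then infected with HCVpp for 72 h at 37 °C. Normalized to 0.5% DMSO. CD81 antibody 5 nM as control.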

Hepatitis C virus [15] = experiment: Antiviral activity against pseudo HCV infected in human Huh7 cells assessed as inhibition of HCV pseudo particles entry at 10 uM incubated for 3 hrs; assay type: functional, organism-based; settings: Hepacivirus hominis, Huh-7
Method in brief: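 Prebinding: Huh7 cells exposed to HCVpp plus 10 μM compound at 4 °C for 3 h, washed free of virus and compound, then cultured 72 h at 37 °C. Normalized to 0.5% DMSO. CD81 antibody 5 nM as control.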

Hepatitis C virus [16] = experiment: Antiviral activity against pseudo HCV infected in human Huh7 cells assessed as inhibition of HCV pseudo particles entry at 10 uM after 72 hrs; assay type: functional, organism-based; settings: Hepacivirus hominis, Huh-7
Method in brief: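 Co-treatment: Huh7 cells infected with HCVpp (or VSVpp) with 10 μM compound present throughout, 72 h at 37 °C. Normalized to 0.5% DMSO (final). CD81 antibody (5 nM) was the positive control and an unrelated compound the negative control. Luciferase read-out.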

Compound: CC(=O)OC[C@H]1O[C@@H](O[C@H]2[C@H](OC(C)=O)[C@@H](OC(C)=O)[C@H](OC(=O)[C@]34CCC(C)(C)C[C@H]3C3=CC[C@@H]5[C@@]6(C)CC[C@H](O)C(C)(C)[C@@H]6CC[C@@]5(C)[C@]3(C)C[C@H]4O)O[C@@H]2COC(C)=O)[C@H](OC(C)=O)[C@@H](OC(C)=O)[C@H]1OC(C)=O
- inhibition at 5 µM (Hepatitis C virus [1]): 88.6%
- inhibition at 1 µM (Hepatitis C virus [2]): 80.4%
- Ratio IC50 (Hepatitis C virus [3]): 5
- Activity (HEK-293T): Non-toxic
- Activity (HeLa): Non-toxic
- Activity (HepG2): Non-toxic
- IC50 (Hepatitis C virus [4]): 300 nM
- inhibition at 5 µM [5]: 14.9%
- inhibition at 1 µM [6]: 11.2%

Compound: CC1(C(=O)O)CC[C@]2(C)CC[C@]3(C)C(=CC(=O)[C@@H]4[C@@]5(C)CC[C@H](O)C(C)(C)[C@@H]5CC[C@]43C)[C@@H]2C1 (single isomer, unassigned) [ENOXOLONE]
- inhibition at 10 µM (Hepatitis C virus [7]): 5%

Compound: CC1(C)CC[C@]2(C(=O)O)CC[C@]3(C)[C@H](C(O)C[C@@H]4[C@@]5(C)CC[C@H](O)C(C)(C)[C@@H]5CC[C@]43C)[C@@H]2C1 (stereo partly specified)
- inhibition at 10 µM (Hepatitis C virus [7]): 60%

Compound: CC(=O)O[C@H]1CC[C@]2(C)[C@H]3CC=C4[C@@H]5CC(C)(C)CC[C@]5(C(=O)O)CC[C@@]4(C)[C@]3(C)CC[C@H]2C1(C)C [ACETYL OLEANOLIC ACID]
- inhibition at 10 µM (Hepatitis C virus [7]): 10%

Compound: CC1(C)CC[C@]2(C(=O)O)CC[C@]3(C)C(=CC[C@@H]4[C@@]5(C)CC[C@H](OC6O[C@H](CO)[C@@H](O)[C@H](O)[C@H]6O)C(C)(C)[C@@H]5CC[C@]43C)[C@@H]2C1 (stereo partly specified)
- inhibition at 10 µM (Hepatitis C virus [7]): 0%

Compound: CC1(C)CC[C@]2(C(=O)O)CC[C@]3(C)C(=CC[C@@H]4[C@@]5(C)CC[C@H](O)[C@@](C)(C=O)[C@@H]5CC[C@]43C)[C@@H]2C1
- inhibition at 10 µM (Hepatitis C virus [7]): 0%

Compound: CC1(C)CC[C@]2(C(=O)O)[C@H](O)C[C@]3(C)C(=CC[C@@H]4[C@@]5(C)CC[C@H](O)C(C)(C)[C@@H]5[C@H](O)C[C@]43C)[C@@H]2C1
- inhibition at 10 µM (Hepatitis C virus [7]): 5%

Compound: CC1(C)CC[C@]2(C(=O)O)[C@H](O)C[C@]3(C)C(=CC[C@@H]4[C@@]5(C)CC[C@H](O)C(C)(C)[C@@H]5CC[C@]43C)[C@@H]2C1 [ECHINOCYSTIC ACID]
- Kd (CD81 antigen): 21 nM
- Activity (HEK-293T): Non-toxic
- Activity (HeLa): Non-toxic
- HC50 at 1 h ([8]; rabbit red blood cells, read-out: CC50): 15 µM
- Activity (HepG2): Non-toxic

Compound: CC1(C)CC[C@]2(C(=O)O)[C@H](O)C[C@]3(C)C(=CC[C@@H]4[C@@]5(C)CC[C@H](O)C(C)(C)[C@@H]5CC[C@]43C)[C@H]2C1 [ECHINOCYSTIC ACID]
- inhibition at 5 µM (Hepatitis C virus [1]): 77.7%
- inhibition at 1 µM (Hepatitis C virus [2]): 27.5%
- Activity (Hepacivirus hominis [9]): Dose-dependent effect
- Kd [10]: 24000 nM
- Activity (Hepacivirus hominis [11]): Active
- Activity (Hepatitis C virus [12]): inactive
- inhibition (Hepatitis C virus [13]): Active
- inhibition (Hepatitis C virus [14]): Active
- inhibition (Hepatitis C virus [15]): Active
- inhibition (Hepatitis C virus [16]): Active
- inhibition at 10 µM (Hepatitis C virus [7]): 90%
- IC50 (Hepatitis C virus [4]): 1400 nM
- inhibition at 5 µM [5]: 9%
- inhibition at 1 µM [6]: 7.2%

Compound: CC1(C)[C@@H](O)CC[C@]2(C)[C@H]3CC=C4[C@@H]5C[C@](C)(CO)CC[C@]5(C(=O)O)[C@H](O)C[C@@]4(C)[C@]3(C)CC[C@@H]12
- inhibition at 10 µM (Hepatitis C virus [7]): 90%

Compound: CC1(C)CC[C@]2(C(=O)O)CC[C@]3(C)[C@H](C(=O)C[C@@H]4[C@@]5(C)CC[C@H](O)C(C)(C)[C@@H]5CC[C@]43C)[C@@H]2C1
- inhibition at 10 µM (Hepatitis C virus [7]): 50%

Compound: CC1(C)CC[C@]2(C(=O)O)CC[C@]3(C)C(=CC[C@@H]4[C@@]5(C)CCC(=O)C(C)(C)[C@@H]5CC[C@]43C)[C@@H]2C1 [OLEANONIC ACID]
- inhibition at 10 µM (Hepatitis C virus [7]): 0%

Compound: CC1(C)CC[C@]2(C(=O)O)CC[C@]3(C)C(=CC[C@@H]4[C@@]5(C)CC[C@H](O)C(C)(C)[C@@H]5CC[C@]43C)[C@@H]2C1 [OLEANOLIC_ACID]
- Activity ([8]; erythrocyte, 1 h): Toxic
- inhibition at 10 µM (Hepatitis C virus [7]): 65%
- IC50 (Hepatitis C virus [4]): 10000 nM

Compound: CC1(C)CC[C@]2(C(=O)O)CC[C@]3(C)C(=CC[C@@H]4[C@@]5(C)CC[C@H](O)[C@@](C)(C(=O)O)[C@@H]5CC[C@]43C)[C@@H]2C1
- inhibition at 10 µM (Hepatitis C virus [7]): 0%

Compound: CC1(C)CC[C@]2(C(=O)O)[C@H](O)C[C@]3(C)C(=CC[C@@H]4[C@@]5(C)CC[C@H](O)[C@@](C)(C=O)[C@@H]5CC[C@]43C)[C@@H]2C1 [QUILLAIC ACID]
- inhibition at 10 µM (Hepatitis C virus [7]): 0%

Compound: CC1(C)CC[C@]2(C(=O)NCc3cn(CCCn4cc(CNC(=O)[C@]56CCC(C)(C)C[C@H]5C5=CC[C@@H]7[C@@]8(C)CC[C@H](O)C(C)(C)[C@@H]8CC[C@@]7(C)[C@]5(C)C[C@H]6O)nn4)nn3)[C@H](O)C[C@]3(C)C(=CC[C@@H]4[C@@]5(C)CC[C@H](O)C(C)(C)[C@@H]5CC[C@]43C)[C@@H]2C1
- inhibition at 5 µM (Hepatitis C virus [1]): 89%
- inhibition at 1 µM (Hepatitis C virus [2]): 86.3%
- Ratio IC50 (Hepatitis C virus [3]): 200
- Activity (HEK-293T): Non-toxic
- Activity (HeLa): Non-toxic
- Activity (HepG2): Non-toxic
- IC50 (Hepatitis C virus [4]): 10 nM
- inhibition at 5 µM [5]: 11.9%
- inhibition at 1 µM [6]: 16.5%
